# A selection: hits, their analogues and other compounds. The true share with any hit is near 2.1%.
# KLF5 inh – KLF5 expression inhibitors, primary screen, DLD-1 cells, luminescence; DLD-1 KLF5 promoter-luciferase reporter; inhibition, % at 5 µM; 0.23% of 290,000 active; AID 1700, 2009;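 active means inhibition above a per-plate limit of that plate's mean compound inhibition plus 3 SD, cut at about 60% in these data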;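 further: 0% = DMSO wells and 100% = LY294002 at 200 µM; higher means less KLF5 promoter-driven luciferase light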
# Ba/F3 V617F tox – reduced viability of JAK2V617F-dependent Ba/F3 cells, primary screen, JAK2V617F inhibitor project, cell-based, Ba/F3 EpoR-JAK2V617F, luminescence; ATP luminescence; inhibition, % at 5.6 µM; 1.1% of 220,000 active; AID 1446, 2008;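 active means inhibition above the campaign mean plus 3 SD over all tested compounds, cut at about 24% in these data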;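 further: cytokine-independent growth of Ba/F3 cells driven by EpoR plus mutant JAK2; 0% = DMSO-treated cells and 100% = JAK inhibitor I control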
# b-catenin transl – modulators of beta-catenin nuclear translocation, primary screen, imaging, HeLa cells, immunofluorescence, high-content | nuclear translocation activity, % at 5 µM | 0.3% of 190,000 active | AID 1665, 2009;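 active means nuclear translocation activity above 50% at 5 µM, with a well cell count of 50 or more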;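 further: per-cell ratio of nuclear to cytoplasmic median beta-catenin stain intensity; plate controls were DMSO negative control for no effect and GSK-3 inhibitor IX positive control for full effect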
#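 Technique: fluorescence imaging of beta-catenin antibody stain plus DAPI / Material: human HeLa cell line / Incubation: compound treatment 24 h, 37°C, 5% CO2 / Read-out basis: % activation of per-cell nuclear versus cytoplasmic median beta-catenin signal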
# BaF3 parental – parental Ba/F3 cell viability inhibition, counter-screen for JAK2V617F inhibitor project, murine pro-B, CellTiter-Glo luminescence; CellTiter-Glo ATP luminescence; inhibition, % at 5.6 µM; 1.1% of 220,000 active; AID 1486, 2009;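 active means inhibition above a per-campaign cutoff, the mean inhibition of all tested compounds plus 3 SD, cut at about 27% in these data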;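 further: 0% = DMSO wells and 100% = JAK Inhibitor I control wells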
# MT stabilizer – microtubule stabilizers in HeLa cells, primary screen, imaging, high-content imaging. HeLa tubulin immunostaining HCS, 24 h; share of cells brighter than vehicle mean+2SD. % tubulin-high responders, % at 10 µM. AID 2205, 2009. 0.83% of 200,000 active;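 active means plate Z-score above 3 for both tubulin-high and condensed-nucleus cell shares, with cell loss under 80%, at 10 µM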;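 further: anti alpha tubulin signal scored within the nucleus-defined area of each cell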
# IEC-6 cytotox – cytotoxicity in IEC-6 intestinal epithelial cells, primary screen, cytotoxicity control for KLF5 inhibitor project, cell-based, luminescence; IEC-6 cytotoxicity, luminescence viability; inhibition, % at 5 µM; 0.78% of 290,000 active;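 further: 0% = plate median of test compound wells and 100% = cytotoxic reference compound wells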
# IEC-6 cytotox cf – cytotoxic compounds in IEC-6 epithelial cells, confirmation, cytotoxicity control, cell-based, luminescence; shares compounds with IEC-6 cytotox; IEC-6 rat intestinal epithelial viability; inhibition, % at 5 µM; 63% of 1,900 active; AID 1907, 2009;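 further: 0% = vehicle and 100% = reference cytotoxic drug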
# * = called active by the depositor; nt = no result shown. Unless noted, no stated cut-off is given here; in the data, active means inhibition above about 22%; inactive means the rest.
SMILES,KLF5 inh,Ba/F3 V617F tox,b-catenin transl,BaF3 parental,MT stabilizer,IEC-6 cytotox,IEC-6 cytotox cf
CCSc1ncc(Cl)c(C(=O)Nc2ccccc2OC)n1,-0.7,nt,nt,nt,nt,-0.4,nt
O=C1CCCN1CCCNS(=O)(=O)c1ccc(F)c(F)c1,-2.4,nt,nt,nt,nt,7.1,nt
CN(C)CCN(Cc1cc2cc3c(cc2nc1Cl)OCO3)C(=O)c1ccco1,-10.8,nt,nt,nt,nt,-2.3,nt
Cc1cc(C(=O)NC2CCCc3c2cnn3-c2cccc(C)c2C)n(C)n1 (configuration not stated),19.7,nt,nt,nt,nt,36.0*,29.0*
CCCNC(=O)c1ccccc1NC(=O)c1ccc2c(c1)NC(=O)C(C)S2 (configuration not stated),34.7,nt,nt,nt,nt,41.5*,21.4
CC(Sc1nnnn1-c1ccc(Cl)cc1)C(=O)NCC(=O)Nc1ccc(F)c(F)c1F (configuration not stated),-27.3,4.1,-0.4,6.0,2.1,11.9,nt
Clc1ccc(C2=C3CCCCn4c(-c5ccccc5)c[n+](c43)C2)cc1,6.5,-4.0,nt,1.4,2.9,-10.2,nt
CC(NC(=O)[C@H](C)NC(=O)C1CC(=O)N(c2ccc3c(c2)OCO3)C1)c1ccccc1 (some centres not stated),11.7,nt,nt,nt,nt,-3.2,nt
O=[N+]([O-])c1ccc(-n2nnnc2-c2ccccc2)c([N+](=O)[O-])c1,-37.0,68.5*,-1.2,29.6*,4.8,32.0*,5.0
COc1cccc(-n2nc(C#N)c(Cl)cc2=O)c1,11.6,8.1,-1.9,-10.2,2.1,28.1*,29.2*
O=C1CC(/C=C/c2ccco2)=Nc2ccccc2N1,-0.5,1.6,nt,0.6,2.5,3.0,nt
Cc1cc(O)c(-c2cc(C(=O)Nc3ccc(S(=O)(=O)N4CCOCC4)cc3)[nH]n2)cc1C,-12.9,-2.3,3.5,2.7,8.4,2.0,nt
COc1ccc(C(=O)c2ccc(N(C)C)cc2)c(OC)c1,33.2,49.7*,95.5*,52.0*,24.4,54.2*,52.9*
Oc1ccc2n[nH]nc2c1,-13.5,2.7,-1.0,2.1,1.5,-2.4,nt
CCCN(CCC)S(=O)(=O)c1ccc(C(=O)N2CCN(C)CC2)cc1,-22.2,nt,nt,nt,nt,-1.2,nt
CC(C)c1ccc(N(CC(=O)NCc2ccc(F)cc2)C(=O)c2csnn2)cc1,-29.0,2.7,0.4,11.7,6.2,6.5,nt
COCCn1c(SC(C)C(=O)Nc2ncc(Cl)cc2Cl)nc2ccccc21 (configuration not stated),28.6,0.2,0.0,3.1,1.2,24.4*,27.5*
CC(C)OC(=O)Nc1ccc2c(c1)N(C(=O)N1CCN(C)CC1)c1ccccc1CC2,-54.7,25.2*,0.0,29.1*,nt,35.3*,20.7
O=C1C(=O)N(C/C=C/c2ccccc2)c2ccccc21,5.0,nt,nt,nt,nt,89.4*,65.4*
CC1(C)N=C(N)N=C(N)N1c1ccccc1,8.0,95.8*,nt,99.1*,2.1,40.4*,51.6*
O=[N+]([O-])c1c(Nc2ccccc2O)cc(Cl)c2nonc12,15.1,nt,nt,nt,nt,96.2*,42.7*
COc1cccc(C(=O)N(C)CC2CCN(CCc3cccc(C(F)(F)F)c3)CC2)c1,-25.8,nt,nt,nt,nt,3.6,nt
O=C(O)CCCC(=O)Nc1ccc(C(=O)NCc2cccnc2)cc1,-15.9,-0.9,nt,3.7,2.3,-2.5,nt
COc1cc(-c2noc(C)c2-c2ccc3[nH]ccc3c2)cc(OC)c1OC,41.1,nt,nt,nt,nt,89.0*,59.9*
COc1cc(OC)cc(C(=O)c2c(C)c(C#N)c3ccccn23)c1,57.5,nt,nt,nt,nt,51.6*,17.6
COc1ccc(S(=O)(=O)N2CCCc3ccccc32)cc1[N+](=O)[O-],48.3,nt,nt,nt,nt,59.2*,44.0*
